Here are results for five compounds from ChEMBL document CHEMBL1938366, “Synthesis and biological activity of novel barbituric and thiobarbituric acid derivatives against non-alcoholic fatty liver disease” (Eur J Med Chem, 2011).

Calls of active or inactive are those of the source. The calls are words filed in the database; no cut-off is given here.

Data set [1] relates to 3T3-L1. Nature of the data set: Induction of adipogenesis in mouse 3T3L1 cells assessed as decrease of leptin level at 10 uM after 24 hrs (reference value: 3089.21 +/- 33.37 pg/ml). It counts as functional.
The subject of data set [2] is 3T3-L1. Nature of the data set: Induction of adipogenesis in mouse 3T3L1 cells assessed as increase of adiponectin level at 10 uM after 8 to 12 days (reference value: 843.78 +/- 20.61 ng/ml). Format: functional.
Data set [3] relates to 3T3-L1. Nature of the data set: Induction of adipogenesis in mouse 3T3L1 cells assessed as increase of adiponectin expression at 10 uM after 8 to 12 days relative to control. It counts as functional.
For data set [4], the system named is 3T3-L1. The data set is described as follows: Cytotoxicity against mouse 3T3L1 cells assessed as glucose consumption at 10 uM by MTT assay. It counts as cell-based. As to conditions: 3t3-l1, 10 µM. In general terms: Tetrazolium assays rely on reduction of a dye to a coloured formazan, in cell work by metabolically active cells.
Data set [5] deals with HepG2. The data set is described as follows: Cytotoxicity against human HepG2 cells assessed as glucose consumption at 10 uM by MTT assay in presence of insulin. Format: cell-based. As to conditions: hepg2, 10 µM. In outline:
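HepG2 cells; glucose consumption measured with insulin co-present at 0.1 µM. Full procedure given in supplementary data (S3).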

For data set [6], the system named is HepG2. The data set is described as follows: Cytotoxicity against human HepG2 cells assessed as glucose consumption at 10 uM by MTT assay. Format: cell-based. As to conditions: hepg2, 10 µM.
The test system of data set [7] is Rattus norvegicus. Nature of the data set: Hepatoprotective activity against high fat/high calorie diet-induced non-alcoholic fatty liver disease in Wistar rat assessed as insulin at 50 mg/kg, po qd for 4 weeks (reference value: 36.32 +/- 2.97 uU/ml). It counts as functional.
In data set [8] the test system is Rattus norvegicus. The data set is described as follows: Hepatoprotective activity against high fat/high calorie diet-induced non-alcoholic fatty liver disease in Wistar rat assessed as reduction of fat accumulation in liver cells at 50 mg/kg, po qd for 4 weeks by oil red O and H & E staining. Format: functional, organism-based. The arrangement: dose 50 mg/kg. In outline:
(§1)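 Male Wistar rats on a high-fat/high-calorie diet were given compound orally at 50 mg/kg once daily for 4 weeks, suspended in Tween 80 and 5% saline. Liver sections were then stained with Oil Red O and H&E and compared against normal-diet and untreated diet-model rats.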

Data set [9] concerns Rattus norvegicus. The data set is described as follows: Hepatoprotective activity against high fat/high calorie diet-induced non-alcoholic fatty liver disease in Wistar rat assessed as HOMA-IR levels at 50 mg/kg, po qd for 4 weeks (reference value: 15.31 +/- 0.22). Format: functional.
Data set [10] deals with Rattus norvegicus. The data set is described as follows: Hepatoprotective activity against high fat/high calorie diet-induced non-alcoholic fatty liver disease in Wistar rat assessed as decreased triglyceride levels at 50 mg/kg, po qd for 4 weeks by radioimmunoassay (reference value: 2.38 +/- 1.20 mM). Format: functional.
Data set [11] has as its system Rattus norvegicus. Nature of the data set: Hepatoprotective activity against high fat/high calorie diet-induced non-alcoholic fatty liver disease in Wistar rat assessed as decrease in liver/body weight ratio at 50 mg/kg, po qd for 4 weeks (reference value: 4.95 %). Format: functional. The arrangement: scale not given: the % may be the effect or the level left.
In data set [12] the test system is Rattus norvegicus. Nature of the data set: Hepatoprotective activity against high fat/high calorie diet induced NAFLD in Wistar rat assessed as restoration of liver cells at 50 mg/kg, po qd for 4 weeks by oil red O and H & E staining. It counts as functional, organism-based. The arrangement: dose 50 mg/kg. Summed up:
as §1

Data set [13] has as its system Rattus norvegicus. The data set is described as follows: Hepatoprotective activity against high fat/high calorie diet-induced non-alcoholic fatty liver disease in Wistar rat assessed as serum leptin levels at 50 mg/kg, po qd for 4 weeks (reference value: 7.59 +/- 2.36 ng/ml). It counts as functional.
Data set [14] concerns Rattus norvegicus. The data set is described as follows: Hepatoprotective activity against high fat/high calorie diet-induced non-alcoholic fatty liver disease in Wistar rat assessed as decreased FBS at 50 mg/kg, po qd for 4 weeks by radioimmunoassay (reference value: 9.23 +/- […] mM). Format: functional.
Data set [15] concerns Rattus norvegicus. The data set is described as follows: Hepatoprotective activity against high fat/high calorie diet-induced non-alcoholic fatty liver disease in Wistar rat assessed as decreased visceral fat assessed per 100 gram of body weight at 50 mg/kg, po qd for 4 weeks (reference value: 4.95 +/- 0.95 g/100g BW). It counts as functional.
For data set [16], the system named is Rattus norvegicus. Nature of the data set: Toxicity in high fat/high calorie diet-induced non-alcoholic fatty liver disease Wistar rat model assessed as abnormal behavioral at 50 mg/kg, po qd for 4 weeks. It counts as organism-based. The arrangement: dose 50 mg/kg, route oral. As to conditions: in vivo, 672 h.
Data set [17] relates to Rattus norvegicus. Nature of the data set: Hepatoprotective activity against high fat/high calorie diet-induced non-alcoholic fatty liver disease in Wistar rat assessed as decreased body weight at 50 mg/kg, po qd for 4 weeks (reference value: 431 +/- 19.4 g). Format: functional.
In data set [18] the test system is Rattus norvegicus. The data set is described as follows: Hepatoprotective activity against high fat/high calorie diet-induced non-alcoholic fatty liver disease in Wistar rat assessed as serum adiponectin levels at 50 mg/kg, po qd for 4 weeks (reference value: 10.49 +/- 2.59 ng/ml). It counts as functional.
Data set [19] relates to Rattus norvegicus. The data set is described as follows: Hepatoprotective activity against high fat/high calorie diet-induced non-alcoholic fatty liver disease in Wistar rat assessed as decreased ALT levels at 50 mg/kg, po qd for 4 weeks (reference value: 47.52 +/- 4.98 u/l). Format: functional.
Data set [20] concerns Rattus norvegicus. Nature of the data set: Hepatoprotective activity against high fat/high calorie diet-induced non-alcoholic fatty liver disease in Wistar rat assessed as decreased HDL cholesterol levels at 50 mg/kg, po qd for 4 weeks by radioimmunoassay (reference value: 1.20 +/- 0.43 mM). It counts as functional.
Data set [21] concerns Rattus norvegicus. The data set is described as follows: Hepatoprotective activity against high fat/high calorie diet-induced non-alcoholic fatty liver disease in Wistar rat assessed as decreased liver weight at 50 mg/kg, po qd for 4 weeks (reference value: 21.4 +/- 3.1 g). Format: functional.
The subject of data set [22] is Rattus norvegicus. The data set is described as follows: Toxicity in high fat/high calorie diet-induced non-alcoholic fatty liver disease Wistar rat model assessed as physiological signs of toxicity at 50 mg/kg, po qd for 4 weeks. It counts as organism-based. The arrangement: dose 50 mg/kg, route oral. As to conditions: in vivo, 672 h.
The test system of data set [23] is Rattus norvegicus. Nature of the data set: Hepatoprotective activity against high fat/high calorie diet-induced non-alcoholic fatty liver disease in Wistar rat assessed as decreased LDL cholesterol levels at 50 mg/kg, po qd for 4 weeks by radioimmunoassay (reference value: 0.97 +/- 0.31 mM). Format: functional.

With `O=C(COc1ccc(C=C2C(=O)NC(=O)NC2=O)cc1)Nc1ccccc1`, the Activity was 1856.32 pg/mL with 3T3-L1 [1], 1111.73 ng/mL in the data set with 3T3-L1 [2], 135.18% in the data set with 3T3-L1 [3] and “Non-toxic” in the data set with 3T3-L1 [4].
`Cc1ccc(NC(=O)COc2ccc(C=C3C(=O)NC(=S)NC3=O)cc2)nc1`: the Activity with 3T3-L1 [1] was 1514.81 pg/mL; in the data set on 3T3-L1 [2] it was 1239.44 ng/mL; in the data set on 3T3-L1 [3] it was 146.94%; with 3T3-L1 [4], “Non-toxic”.
As to `CN(CCOc1ccc(CC2SC(=O)NC2=O)cc1)c1ccccn1` (stereo not drawn) [ROSIGLITAZONE], the Activity with 3T3-L1 [1] turned out to be 1773.67 pg/mL; in the data set with 3T3-L1 [2], 1324.73 ng/mL; with 3T3-L1 [3] it was 157.31%; in the data set on HepG2 [5] it was 29.41%; in the data set with HepG2 [6] it was 15.58%.
Regarding `O=C(COc1ccc(C=C2C(=O)NC(=O)NC2=O)cc1)Nc1ccccn1`, the Activity in the data set on Rattus norvegicus [7] was determined as 33.43 uU/ml; with 3T3-L1 [1] it was 1271.98 pg/mL; in the data set on 3T3-L1 [2], 1639.61 ng/mL; in the data set on 3T3-L1 [3], 180.32%; in the data set on Rattus norvegicus [9], 7.03; with Rattus norvegicus [10], 1.02 mM. Further, the Activity in the data set with Rattus norvegicus [11] was 4.34%; in the data set with Rattus norvegicus [13] it was 6 ng/mL; in the data set with Rattus norvegicus [14] it was 4.73 mM; in the data set on Rattus norvegicus [15], 3.98 g; in the data set with Rattus norvegicus [16] it was “Non-toxic”; in the data set on Rattus norvegicus [17] it was 360.5 g. The Activity is 12.53 µg/mL in the data set on Rattus norvegicus [18]; 33.06 U/L in the data set on Rattus norvegicus [19]; “Non-toxic” with 3T3-L1 [4]; 1.11 mM in the data set on Rattus norvegicus [20]; 16 g with Rattus norvegicus [21]; “Non-toxic” with Rattus norvegicus [22]. In the data set on Rattus norvegicus [23], the Activity was found to be 0.18 mM. Moreover, the result with Rattus norvegicus [8] and in the data set with Rattus norvegicus [12] was Active.
Regarding `O=C(COc1ccc(C=C2C(=O)NC(=O)NC2=O)cc1)Nc1ccc(F)c(F)c1`, the Activity is 1571.98 pg/mL with 3T3-L1 [1], 1322.02 ng/mL in the data set on 3T3-L1 [2], 143.8% with 3T3-L1 [3] and “Non-toxic” with 3T3-L1 [4].
